Legend:
[1] = An average for IC50 values in the two solid tumor cell lines and sensitive L1210 leukemia cell line.; assay type: functional, cell-based
[2] = Toxicity ratio determined by the quotient of IC50 values in the myocytes divided by the average value in the three tumor lines.; assay type: functional
Procedure, shortened: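 Ratio is the myocyte cardiotoxicity IC50 (1-h exposure, ATP/protein ratio versus untreated myocytes) divided by the mean IC50 in sensitive L1210 and the two human tumor lines, measured with continuous exposure.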

[3] = tested on: Tumor cell line; assay: An average for IC50 values in the two solid tumor cell lines.; assay type: functional, cell-based
[4] = tested on: OVCAR-3; assay: Inhibitory activity against OVCAR-3 cell line; assay type: functional, cell-based; conditions: Homo sapiens
[5] = tested on: L1210; assay: Inhibitory activity against sensitive L1210 cell lines; assay type: functional, cell-based; conditions: Mus musculus
[6] = tested on: L1210; assay: Inhibitory activity against resistant murine leukemia L1210 cell lines.; assay type: functional, cell-based; conditions: Mus musculus
[7] = organism: Rattus norvegicus; assay: Cardiotoxicity by a neonatal rat heart myocyte assay; assay type: toxicity
Procedure, shortened: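 Neonatal rat heart myocytes exposed to drug for 1 h. Read-out is the ATP/protein ratio relative to untreated control myocytes. IC50 is the 1-h concentration that reduces this ratio to 50% of control.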

[8] = tested on: UACC-375; assay: Inhibitory activity against […] cell line; assay type: functional, cell-based; conditions: Homo sapiens
[9] = tested on: A549; assay: Tested against A549 lung carcinoma in the sulforhodamine B assay.; assay type: functional, cell-based; conditions: Homo sapiens
Procedure, shortened: (§1)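 Sulforhodamine B assay. Cells plated at 50 000/well; drug added on day 2 at 10^1–10^-5 μg/mL in half-log steps from DMSO stock diluted in PBS, final DMSO ≤0.1%. After 8-day exposure at 37 °C, cells fixed with TCA at 4 °C for 1 h and stained 30 min with 0.4% SRB. Dye solubilized in 10 mM Tris and OD read at 564 nm. Six wells per concentration; IC50 averaged.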

[10] = tested on: WiDr; assay: Tested against WiDr colon (sensitive) in the sulforhodamine B assay.; assay type: functional, cell-based; conditions: Homo sapiens; procedure, shortened: as §1
[11] = tested on: MCF7; assay: Tested against […] breast carcinoma (mitoxantrone resistant)cell line in the sulforhodamine B assay.; assay type: functional, cell-based; conditions: Homo sapiens; procedure, shortened: as §1
[12] = tested on: MCF7; assay: Tested against […] breast carcinoma (sensitive) cell line in the sulforhodamine B assay.; assay type: functional, cell-based; conditions: Homo sapiens; procedure, shortened: as §1
[13] = tested on: WiDr; assay: Tested against WiDr colon carcinoma (resistant) in the sulforhodamine B assay.; assay type: functional, cell-based; conditions: Homo sapiens; procedure, shortened: as §1
[14] = tested on: MCF7; assay: Tested against […] breast carcinoma (doxorubicin resistant) cell line in the sulforhodamine B assay.; assay type: functional, cell-based; conditions: Homo sapiens; procedure, shortened: as §1

## CC(=O)Nc1ccc2c3c(c4ccccc4cc13)C(=O)N(CCN(C)C)C2=O
[1]
  IC50: 4.62 µM
[2]
  Toxicity ratio: 2.8
[3]
  IC50: 6.68 µM
[4]
  IC50: 6.08 µM
[5]
  IC50: 0.486 µM
[6]
  IC50: 0.729 µM
[7]
  IC50: 12.9 µM
[8]
  IC50: 7.29 µM

## CN(C)CCN1C(=O)c2ccc(NCCO)c3cc4ccccc4c(c23)C1=O
[1]
  IC50: 0.024 µM
[2]
  Toxicity ratio: 50
[3]
  IC50: 0.034 µM
[4]
  IC50: 0.019 µM
[5]
  IC50: 0.006 µM
[6]
  IC50: 0.048 µM
[7]
  IC50: 1.21 µM
[8]
  IC50: 0.048 µM

## CN(C)CCNc1c2ccccc2c2c3c(cccc13)C(=O)N(CCN(C)C)C2=O
[1]
  IC50: 1.42 µM
[2]
  Toxicity ratio: 205
[3]
  IC50: 1.86 µM
[4]
  IC50: 2.88 µM
[5]
  IC50: 0.524 µM
[6]
  IC50: 0.524 µM
[7]
  IC50: 291 µM
[8]
  IC50: 0.839 µM

## COc1c2ccccc2c2c3c(cccc13)C(=O)N(CCN(C)C)C2=O
[9]
  IC50: 0.091 µM
[1]
  IC50: 0.134 µM
[2]
  Toxicity ratio: 194
[10]
  IC50: 0.18 µM
[3]
  IC50: 0.143 µM
[11]
  IC50: 0.27 µM
[4]
  IC50: 0.13 µM
[5]
  IC50: 0.117 µM
[6]
  IC50: 0.109 µM
[12]
  IC50: 0.15 µM
[7]
  IC50: 26 µM
[13]
  IC50: 0.26 µM
[8]
  IC50: 0.156 µM
[14]
  IC50: 0.18 µM

## CN(C)CCN1C(=O)c2ccc(S(C)(=O)=O)c3cc4ccccc4c(c23)C1=O
[1]
  IC50: 0.073 µM
[2]
  Toxicity ratio: 32
[3]
  IC50: 0.093 µM
[4]
  IC50: 0.093 µM
[5]
  IC50: 0.035 µM
[6]
  IC50: 0.035 µM
[7]
  IC50: 2.31 µM
[8]
  IC50: 0.093 µM

## CNCCN1C(=O)c2ccc(OC)c3cc4ccccc4c(c23)C1=O
[1]
  IC50: 0.913 µM
[2]
  Toxicity ratio: 8.9
[3]
  IC50: 1.35 µM
[4]
  IC50: 0.54 µM
[5]
  IC50: 0.041 µM
[6]
  IC50: 0.027 µM
[7]
  IC50: 8.1 µM
[8]
  IC50: 2.16 µM

## CN(C)CCN1C(=O)c2ccc(Cl)c3cc4c(Cl)cccc4c(c23)C1=O
[1]
  IC50: 0.63 µM
[2]
  Toxicity ratio: >37
[3]
  IC50: 0.709 µM
[4]
  IC50: 0.945 µM
[5]
  IC50: 0.472 µM
[6]
  IC50: 0.59 µM
[7]
  IC50: > 23.6 µM
[8]
  IC50: 0.472 µM

## CC(=O)Nc1c2ccccc2c2c3c(cccc13)C(=O)N(CCN(C)C)C2=O
[1]
  IC50: 0.649 µM
[2]
  Toxicity ratio: >36
[3]
  IC50: 0.73 µM
[4]
  IC50: 0.73 µM
[5]
  IC50: 0.487 µM
[6]
  IC50: 0.487 µM
[7]
  IC50: > 23.6 µM
[8]
  IC50: 0.73 µM

## CN(C)CCN1C(=O)c2cccc3c(Cl)c4ccccc4c(c23)C1=O
[1]
  IC50: 0.351 µM
[2]
  Toxicity ratio: 31
[3]
  IC50: 0.45 µM
[4]
  IC50: 0.386 µM
[5]
  IC50: 0.154 µM
[6]
  IC50: 0.206 µM
[7]
  IC50: 10.8 µM
[8]
  IC50: 0.514 µM

## CN(C)CCN1C(=O)c2ccc(N)c3cc4ccccc4c(c23)C1=O
[1]
  IC50: 0.074 µM
[2]
  Toxicity ratio: 20
[3]
  IC50: 0.109 µM
[7]
  IC50: 1.49 µM

## CCCOc1ccc2c3c(c4ccccc4cc13)C(=O)N(CCN(C)C)C2=O
[9]
  IC50: 0.019 µM
[1]
  IC50: 0.289 µM
[2]
  Toxicity ratio: 27
[10]
  IC50: 0.11 µM
[3]
  IC50: 0.425 µM
[11]
  IC50: 0.11 µM
[4]
  IC50: 0.364 µM
[5]
  IC50: 0.017 µM
[6]
  IC50: 0.049 µM
[12]
  IC50: 0.08 µM
[7]
  IC50: 7.76 µM
[13]
  IC50: 0.27 µM
[8]
  IC50: 0.485 µM
[14]
  IC50: 0.17 µM

## CSc1ccc2c3c(c4ccccc4cc13)C(=O)N(CCN(C)C)C2=O
[9]
  IC50: 0.0042 µM
[1]
  IC50: 0.0097 µM
[2]
  Toxicity ratio: 310
[10]
  IC50: 0.012 µM
[3]
  IC50: 0.014 µM
[11]
  IC50: 0.044 µM
[4]
  IC50: 0.0087 µM
[5]
  IC50: 0.00037 µM
[6]
  IC50: 0.00052 µM
[12]
  IC50: 0.01 µM
[7]
  IC50: 3 µM
[13]
  IC50: 0.064 µM
[8]
  IC50: 0.02 µM
[14]
  IC50: 0.012 µM

## CNCCN1C(=O)c2ccc(Cl)c3cc4ccccc4c(c23)C1=O
[1]
  IC50: 1.88 µM
[2]
  Toxicity ratio: 4
[3]
  IC50: 2.8 µM
[4]
  IC50: 0.267 µM
[5]
  IC50: 0.053 µM
[6]
  IC50: 0.053 µM
[7]
  IC50: 7.6 µM
[8]
  IC50: 5.33 µM

## CN(C)CCN1C(=O)c2ccc(N(C)C)c3cc4ccccc4c(c23)C1=O
[9]
  IC50: 0.023 µM
[1]
  IC50: 0.209 µM
[2]
  Toxicity ratio: 223
[10]
  IC50: 0.09 µM
[3]
  IC50: 0.302 µM
[11]
  IC50: 0.079 µM
[4]
  IC50: 0.503 µM
[5]
  IC50: 0.023 µM
[6]
  IC50: 0.096 µM
[12]
  IC50: 0.068 µM
[7]
  Activity: 46600
[13]
  IC50: 0.13 µM
[8]
  IC50: 0.101 µM
[14]
  IC50: 0.13 µM

## CCSc1ccc2c3c(c4ccccc4cc13)C(=O)N(CCN(C)C)C2=O
[9]
  IC50: 0.0045 µM
[1]
  IC50: 0.041 µM
[2]
  Toxicity ratio: 189
[3]
  IC50: 0.058 µM
[11]
  IC50: 0.033 µM
[4]
  IC50: 0.019 µM
[5]
  IC50: 0.006 µM
[6]
  IC50: 0.0048 µM
[12]
  IC50: 0.02 µM
[7]
  IC50: 7.74 µM
[13]
  IC50: 0.11 µM
[8]
  IC50: 0.097 µM
[14]
  IC50: 0.075 µM

## CN(C)CCN1C(=O)c2ccc(O)c3cc4ccccc4c(c23)C1=O
[1]
  IC50: 1.36 µM
[2]
  Toxicity ratio: >18
[3]
  IC50: 1.93 µM
[4]
  IC50: 0.723 µM
[5]
  IC50: 0.217 µM
[6]
  IC50: 0.145 µM
[7]
  IC50: > 24.1 µM
[8]
  IC50: 3.13 µM

## CN(C)CCNc1ccc2c3c(c4cccc(Cl)c4cc13)C(=O)N(CCN(C)C)C2=O
[1]
  IC50: 0.069 µM
[2]
  Toxicity ratio: 47
[3]
  IC50: 0.103 µM
[4]
  IC50: 0.176 µM
[5]
  IC50: 0.0029 µM
[6]
  IC50: 0.0068 µM
[7]
  IC50: 3.23 µM
[8]
  IC50: 0.029 µM

## CSc1c2ccccc2c2c3c(cccc13)C(=O)N(CCN(C)C)C2=O
[1]
  IC50: 2.79 µM
[2]
  Toxicity ratio: >18
[3]
  IC50: 1.06 µM
[4]
  IC50: 0.75 µM
[5]
  IC50: 6.25 µM
[6]
  IC50: 1.23 µM
[7]
  IC50: > 50 µM
[8]
  IC50: 1.38 µM

## CCc1ccc2c3c(c4ccccc4cc13)C(=O)N(CCN(C)C)C2=O
[1]
  IC50: 0.409 µM
[2]
  Toxicity ratio: 19
[3]
  IC50: 0.522 µM
[4]
  IC50: 0.522 µM
[5]
  IC50: 0.183 µM
[6]
  IC50: 0.235 µM
[7]
  IC50: 7.83 µM
[8]
  IC50: 0.522 µM

## Cc1c2ccccc2c2c3c(cccc13)C(=O)N(CCN(C)C)C2=O
[1]
  IC50: 0.035 µM
[2]
  Toxicity ratio: 49
[3]
  IC50: 0.035 µM
[4]
  IC50: 0.028 µM
[5]
  IC50: 0.034 µM
[6]
  IC50: 0.07 µM
[7]
  IC50: 1.69 µM
[8]
  IC50: 0.042 µM

## CN(C)CCN1C(=O)c2cccc3c(O)c4ccccc4c(c23)C1=O
[1]
  IC50: 2.59 µM
[2]
  Toxicity ratio: >9
[3]
  IC50: 3.66 µM
[4]
  IC50: 1.18 µM
[5]
  IC50: 0.472 µM
[6]
  IC50: 0.212 µM
[7]
  IC50: > 24.1 µM
[8]
  IC50: 6.13 µM
